The target in series [1] is D(3) dopamine receptor (Rattus norvegicus, UniProt P19020). The series can be described thus: Displacement of [3H]spiperone from rat recombinant dopamine D3 receptor expressed in Sf9 cells.
Series [2] is filed under the species Rattus norvegicus. The series can be described thus: Selectivity ratio of Ki for adrenergic alpha-1 receptor in rat cerebral cortical membranes to Ki for rat recombinant dopamine D3 receptor. The series is classed as cell membranes. The note with it: Membrane.
Series [3] concerns the target T1, Adrenergic receptor alpha-1 (Rattus norvegicus, UniProt P15823+P23944+P43140).
T1 sequence (P15823 whole entry): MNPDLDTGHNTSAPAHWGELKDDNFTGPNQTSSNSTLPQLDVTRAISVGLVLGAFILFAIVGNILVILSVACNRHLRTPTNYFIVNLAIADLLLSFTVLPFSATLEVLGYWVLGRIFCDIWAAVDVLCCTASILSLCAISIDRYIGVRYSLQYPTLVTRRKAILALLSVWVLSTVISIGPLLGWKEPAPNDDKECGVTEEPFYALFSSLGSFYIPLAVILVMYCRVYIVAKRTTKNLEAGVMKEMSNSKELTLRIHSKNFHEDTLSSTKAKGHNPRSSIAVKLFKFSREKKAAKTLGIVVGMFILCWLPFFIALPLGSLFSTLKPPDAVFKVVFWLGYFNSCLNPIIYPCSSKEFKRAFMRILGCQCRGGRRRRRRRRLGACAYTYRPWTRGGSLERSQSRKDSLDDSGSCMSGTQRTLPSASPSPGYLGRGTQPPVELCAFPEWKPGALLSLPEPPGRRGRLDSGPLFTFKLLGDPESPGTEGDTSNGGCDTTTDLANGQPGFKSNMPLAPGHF
T1 sequence (P23944 whole entry): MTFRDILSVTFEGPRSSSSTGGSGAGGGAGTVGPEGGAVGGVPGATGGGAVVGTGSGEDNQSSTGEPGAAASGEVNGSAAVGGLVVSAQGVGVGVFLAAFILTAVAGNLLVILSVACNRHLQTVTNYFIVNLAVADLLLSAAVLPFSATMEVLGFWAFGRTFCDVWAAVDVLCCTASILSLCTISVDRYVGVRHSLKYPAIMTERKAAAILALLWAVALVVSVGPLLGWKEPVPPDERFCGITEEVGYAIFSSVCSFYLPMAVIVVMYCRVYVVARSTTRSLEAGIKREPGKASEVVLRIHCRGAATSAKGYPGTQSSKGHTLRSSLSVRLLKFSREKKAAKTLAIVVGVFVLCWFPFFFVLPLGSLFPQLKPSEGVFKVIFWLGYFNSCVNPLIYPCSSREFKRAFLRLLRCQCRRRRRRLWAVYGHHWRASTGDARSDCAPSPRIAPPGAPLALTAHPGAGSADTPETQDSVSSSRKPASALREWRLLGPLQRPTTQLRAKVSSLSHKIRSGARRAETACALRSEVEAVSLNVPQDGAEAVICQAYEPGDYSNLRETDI
T1 sequence (P43140 whole entry): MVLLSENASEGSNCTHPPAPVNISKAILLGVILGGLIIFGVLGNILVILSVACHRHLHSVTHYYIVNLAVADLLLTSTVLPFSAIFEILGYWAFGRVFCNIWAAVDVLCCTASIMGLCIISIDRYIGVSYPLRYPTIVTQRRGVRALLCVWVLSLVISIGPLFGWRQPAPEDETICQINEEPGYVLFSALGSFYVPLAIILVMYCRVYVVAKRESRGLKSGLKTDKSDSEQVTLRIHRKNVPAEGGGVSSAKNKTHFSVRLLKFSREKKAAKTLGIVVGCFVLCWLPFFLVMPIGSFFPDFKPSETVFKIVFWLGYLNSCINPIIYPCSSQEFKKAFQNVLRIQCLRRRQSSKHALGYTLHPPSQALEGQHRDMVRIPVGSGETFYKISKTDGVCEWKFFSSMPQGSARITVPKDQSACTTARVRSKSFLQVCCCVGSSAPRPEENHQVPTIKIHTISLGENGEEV
The series can be described thus: Displacement of [3H]-prazosin from adrenergic alpha-1 receptor in rat cerebral cortical membranes. Type of series: cell membranes, Membrane. Summed up:
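Alpha-1 binding used rat cerebral cortical membranes with [3H]prazosin 0.5 nM, with phentolamine defining nonspecific binding. Ki values are means of two to four independent experiments, each with at least six concentrations in duplicate.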
(In general: Loss of bound radioactivity is the signal in a displacement assay; it reports binding, not function.)

Series [4] has as its target D(2) dopamine receptor (Rattus norvegicus, UniProt P61169). The series can be described thus: Displacement of [3H]spiperone from dopamine D2 receptor in rat striatal membranes. The series is classed as cell membranes, Membrane. Summed up: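 Rat striatal membranes; [3H]spiperone 0.7 nM as radioligand; nonspecific binding defined with (+)-butaclamol. Ki values are means of two to four independent experiments, each with at least six concentrations in duplicate.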

The subject of series [5] is Mus musculus. Nature of the series: Antipsychotic activity in po dosed CD1 mouse assessed as reduction of apomorphine-induced climbing behaviour administered 1 hr before apomorphine challenge measured after 10 to 16 mins. Type of series: functional.
Series [6] in a line: Metabolic stability in rat liver microsomes at 2.5 uM measured up to 20 mins. Type of series: ADME, Microsome. As to conditions: read-out: Stability. Summed up:
(§1)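 Compound incubated for up to 20 min with human or rat liver microsomes. Substrate consumption was followed over time; the plot was linear and was analysed by linear regression.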
In general terms: Microsomes from liver hold many membrane-bound enzymes, among them those of drug oxidation.

Series [7] is described as follows: Metabolic stability in human liver microsomes at 2.5 uM measured up to 20 mins. The series is classed as ADME, Microsome. As to conditions: read-out: Stability. Summed up:
as §1

In series [8] the target is D(1B) dopamine receptor (Homo sapiens, UniProt P21918). The series can be described thus: Binding affinity to human dopamine D5 receptor.
Chain of D(1B) dopamine receptor (P21918 whole entry): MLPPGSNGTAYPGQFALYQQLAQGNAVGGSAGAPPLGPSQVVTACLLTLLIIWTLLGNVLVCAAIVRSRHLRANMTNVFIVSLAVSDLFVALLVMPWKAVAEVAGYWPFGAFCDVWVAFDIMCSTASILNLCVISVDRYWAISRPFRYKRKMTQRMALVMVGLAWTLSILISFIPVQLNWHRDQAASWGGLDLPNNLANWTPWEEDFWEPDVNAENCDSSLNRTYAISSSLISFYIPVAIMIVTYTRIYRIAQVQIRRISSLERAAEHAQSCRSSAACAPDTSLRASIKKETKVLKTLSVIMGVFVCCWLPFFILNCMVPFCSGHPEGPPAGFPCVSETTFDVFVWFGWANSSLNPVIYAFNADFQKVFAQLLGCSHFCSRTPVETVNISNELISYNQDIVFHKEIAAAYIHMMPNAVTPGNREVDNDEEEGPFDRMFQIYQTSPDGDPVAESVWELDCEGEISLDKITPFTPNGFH
The subject of series [9] is Rattus norvegicus. The series can be described thus: Induction of catalepsy in po dosed rat. Type of series: organism-based. The note with it: in vivo.
Series [10] can be described thus: Oral bioavailability in rat. Type of series: ADME, organism-based. As to conditions: in vivo.
In series [11] the target is D(1A) dopamine receptor (Rattus norvegicus, UniProt P18901). Nature of the series: Binding affinity to rat dopamine D1 receptor.
Chain of D(1A) dopamine receptor (P18901 whole entry): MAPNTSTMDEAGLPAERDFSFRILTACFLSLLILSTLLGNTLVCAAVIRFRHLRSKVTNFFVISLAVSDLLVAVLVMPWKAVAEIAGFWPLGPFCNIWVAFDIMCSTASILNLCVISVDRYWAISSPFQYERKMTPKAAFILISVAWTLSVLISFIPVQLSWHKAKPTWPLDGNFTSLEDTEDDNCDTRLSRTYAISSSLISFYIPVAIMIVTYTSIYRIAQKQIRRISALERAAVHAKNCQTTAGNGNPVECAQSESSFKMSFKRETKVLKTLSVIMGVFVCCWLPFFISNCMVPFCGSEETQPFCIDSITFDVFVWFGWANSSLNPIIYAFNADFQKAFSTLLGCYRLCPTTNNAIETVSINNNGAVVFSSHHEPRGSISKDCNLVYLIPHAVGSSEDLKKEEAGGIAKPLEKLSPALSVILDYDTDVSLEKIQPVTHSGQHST
Series [12] can be described thus: Apparent terminal half life in iv or po dosed rat. The note with it: in vivo, read-out: betat1/2(app) (converted). Type of series: ADME, organism-based.
The nature of series [13]: Binding affinity to human dopamine D4.2 receptor.
A short description of series [14]: Ratio of drug level in brain to plasma in iv or po dosed rat. The note with it: read-out: BPR. Type of series: ADME, organism-based.
Series [15] in a line: Tmax in rat brain. Type of series: ADME, tissue-based.
The nature of series [16]: Cmax in rat. As to conditions: in vivo. Type of series: ADME, organism-based.

Chain of D(2) dopamine receptor (P61169 whole entry): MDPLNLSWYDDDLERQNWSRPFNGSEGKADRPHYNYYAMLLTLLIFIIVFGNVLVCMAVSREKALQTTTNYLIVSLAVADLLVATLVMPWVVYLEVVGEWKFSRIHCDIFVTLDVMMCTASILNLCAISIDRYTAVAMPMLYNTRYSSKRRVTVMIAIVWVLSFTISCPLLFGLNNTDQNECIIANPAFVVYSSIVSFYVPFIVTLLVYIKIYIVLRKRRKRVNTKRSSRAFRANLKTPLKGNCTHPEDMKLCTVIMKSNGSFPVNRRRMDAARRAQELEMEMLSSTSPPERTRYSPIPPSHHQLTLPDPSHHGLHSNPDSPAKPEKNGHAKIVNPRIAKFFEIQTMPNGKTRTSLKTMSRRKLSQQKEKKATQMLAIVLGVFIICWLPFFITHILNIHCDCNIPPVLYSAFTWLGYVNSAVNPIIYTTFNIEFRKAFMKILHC
Chain of D(3) dopamine receptor (P19020 whole entry): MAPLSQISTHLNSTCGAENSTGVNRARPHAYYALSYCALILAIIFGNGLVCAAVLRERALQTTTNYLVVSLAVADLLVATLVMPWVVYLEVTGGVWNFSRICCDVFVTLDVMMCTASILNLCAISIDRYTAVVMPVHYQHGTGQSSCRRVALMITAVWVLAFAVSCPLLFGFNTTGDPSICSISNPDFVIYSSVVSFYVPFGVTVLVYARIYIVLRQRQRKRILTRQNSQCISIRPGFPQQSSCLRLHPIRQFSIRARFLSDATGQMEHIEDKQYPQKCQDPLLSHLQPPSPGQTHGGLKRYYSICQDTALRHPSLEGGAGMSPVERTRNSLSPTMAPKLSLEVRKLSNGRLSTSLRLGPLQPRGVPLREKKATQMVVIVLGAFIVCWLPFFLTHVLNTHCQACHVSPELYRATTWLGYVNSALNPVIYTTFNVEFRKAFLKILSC

Regarding `CN(C)C(=O)N[C@H]1CC[C@H](CCN2CCN(c3ccc(Cl)c(Cl)c3)CC2)CC1`, the figures for the inhibition constant Ki in series [1], in [3] and in [4] were 3.3 nM, 29.6 nM and 110 nM, respectively. For the same compound, the Ratio Ki in series [2] is 8.9.
`CC(=O)N[C@H]1CC[C@H](CCN2CCN(c3cccc(Cl)c3Cl)CC2)CC1`: the 50% inhibitory concentration (IC50) in series [1] came to 0.29 nM; in [4] it was 2.3 nM. Also, the 50% effective dose (ED50) in [5] is 0.17 mg/kg.
For `CS(=O)(=O)N[C@H]1CC[C@H](CCN2CCN(Cc3cccc(C(F)(F)F)c3)CC2)CC1`, in that order: 11 nM, 158 nM and 1.34 mg/kg.
On to `CN(C)C(=O)N[C@H]1CC[C@H](CCN2CCN(c3ccc(Cl)cc3Cl)CC2)CC1`, for which the results for the Ki in [1], in series [3] and in [4] were 5.4 nM, 156 nM and 106 nM, respectively. Besides, in [2], the Ratio Ki was 28.9.
Consider `CN(C)C(=O)N[C@H]1CC[C@H](CCN2CCN(c3cc(Cl)ccc3Cl)CC2)CC1`, for which the Ki in series [1] amounted to 0.66 nM; in [3], 34.9 nM; in series [4], 8.2 nM. Besides, the Ratio Ki in series [2] stood at 52.8.
As to `CN(C)C(=O)N[C@H]1CC[C@H](CCN2CCN(c3cc(Cl)cc(Cl)c3)CC2)CC1`, the remaining at 20 min, 2.5 µM was 73% in series [6] and 58% in series [7].
On to `CCNC(=O)N[C@H]1CC[C@H](CCN2CCN(c3cccc(Cl)c3Cl)CC2)CC1`, for which the results for the 50% inhibitory concentration (IC50) in series [1] and in series [4] were 0.34 nM and 16.9 nM, respectively. For the same compound, in series [5], the ED50 was 0.38 mg/kg.
In the same order, the values of `CC(=O)N[C@H]1CC[C@H](CCN2CCN(c3cc(C#N)cc(C(F)(F)F)c3)CC2)CC1` are 1.9 nM, 143 nM and 1.54 mg/kg.
As to `CCOC(=O)N[C@H]1CC[C@H](CCN2CCN(Cc3cccc(C(F)(F)F)c3)CC2)CC1`, the values for the 50% inhibitory concentration (IC50) in series [1] and in series [4] were 5.1 nM and 25 nM, respectively. The median effective dose (ED50) in series [5] is 5.37 mg/kg.
Regarding `CN(C)C(=O)N[C@H]1CC[C@H](CCN2CCN(c3cccc(Cl)c3Cl)CC2)CC1.Cl` [CARIPRAZINE HYDROCHLORIDE], the IC50 was above 1000 nM in series [8], above 1000 nM in [11], above 1000 nM in [13] and […] in series [4]. Further, the MED in series [9] is above 85 mg/kg. In addition, the bioavailability in [10] is 52%. In addition, the half-life in [12] is 2 h. For the same compound, the remaining at 20 min, 2.5 µM stood at 93% in [6] and 96% in [7]. In [14], the Kp was found to be 7.6. In [15], the Tmax came out at 0.5 h. Further, the concentration in series [16] peaked (Cmax) at 91 ng/mL. The inhibitory constant (Ki) in series [3] was determined as 214 nM.

The Ki is the equilibrium dissociation constant of an inhibitor or competing ligand from its target. As usually defined, the IC50 is the concentration that gives 50% inhibition. As usually defined, the ED50 is the dose that gives a 50% effect, or the effect in half of the subjects. As usually defined, the bioavailability is dose-corrected exposure relative to a reference, in per cent. Read a high bioavailability as good availability. In general, Tmax refers to the time at which the peak concentration occurs. As usually defined, the Cmax is the highest concentration seen after dosing.

The values above are taken from ChEMBL document CHEMBL2021900, “Discovery of cariprazine (RGH-188): a novel antipsychotic acting on dopamine D3/D2 receptors” (Bioorg Med Chem Lett, 2012).
